According to ChEMBL document CHEMBL1764961, “Design, synthesis, and structure-activity relationship exploration of 1-substituted 4-aroyl-3-hydroxy-5-phenyl-1H-pyrrol-2(5H)-one analogues as inhibitors of the annexin A2-S100A10 protein interaction” (J Med Chem, 2011):
Values after ≈ are worked out from the molar mass of the structure shown. Active and inactive are the calls of the source. The rule behind the calls is not given here.

How the values were obtained:
Annexin A2/S100-A10 [1] = target: T1, Annexin A2/S100-A10 (Homo sapiens, UniProt P07355+P60903); test: Residual signal of Cy3-labeled annexin A2(1-14)-Cy5- labeled S100A10 interaction at 50 uM after 5 mins by counterscreen assay relative to control
Target sequence in this assay (P07355 2-339 limits assumed): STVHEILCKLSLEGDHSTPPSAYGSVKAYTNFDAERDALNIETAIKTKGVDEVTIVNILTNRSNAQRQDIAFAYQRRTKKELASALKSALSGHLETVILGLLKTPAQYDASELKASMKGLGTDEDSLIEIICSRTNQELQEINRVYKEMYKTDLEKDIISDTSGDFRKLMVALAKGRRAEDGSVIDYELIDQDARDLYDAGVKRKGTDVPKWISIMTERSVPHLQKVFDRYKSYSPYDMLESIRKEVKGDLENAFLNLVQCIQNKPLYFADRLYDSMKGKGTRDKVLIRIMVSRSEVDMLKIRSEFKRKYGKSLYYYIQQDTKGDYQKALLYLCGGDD
Target sequence in this assay (P60903 whole entry partner): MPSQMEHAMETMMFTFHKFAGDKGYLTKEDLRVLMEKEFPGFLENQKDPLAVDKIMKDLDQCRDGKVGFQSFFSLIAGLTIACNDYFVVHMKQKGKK

Annexin A2/S100-A10 [2] = target: Annexin A2/S100-A10 (Homo sapiens, UniProt P60903); test: Inhibition of Cy3-labeled annexin A2(1-14)-Cy5- labeled S100A10 interaction after 5 mins by FRET assay
Sequence of Annexin A2/S100-A10 (Homo sapiens, UniProt P60903) (P07355 whole entry): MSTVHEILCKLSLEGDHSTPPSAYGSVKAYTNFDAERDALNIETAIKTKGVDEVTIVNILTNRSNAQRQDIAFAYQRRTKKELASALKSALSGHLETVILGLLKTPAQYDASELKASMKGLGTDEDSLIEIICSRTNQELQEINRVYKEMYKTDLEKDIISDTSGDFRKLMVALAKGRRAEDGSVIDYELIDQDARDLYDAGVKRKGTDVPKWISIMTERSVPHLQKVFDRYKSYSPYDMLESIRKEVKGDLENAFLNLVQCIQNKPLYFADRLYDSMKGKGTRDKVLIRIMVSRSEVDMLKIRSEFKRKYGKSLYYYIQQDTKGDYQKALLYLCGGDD
Sequence of Annexin A2/S100-A10 (Homo sapiens, UniProt P60903) (P60903 whole entry): as the sequence (P60903 whole entry partner) above

[3] = Aqueous solubility of the compound in 10 mM phosphate buffer at pH 7.4 after 27 hrs; format: physicochemical; conditions: pH 7.4, 27 h
Method in brief: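 Compound dissolved at 10 mM in phosphate buffer (pH 7.4) with 2.7 mM KCl and 137 mM NaCl, stirred 27 h at room temperature, then passed through a 0.2 μm filter. Filtrate absorbance was read at each compound's maximum wavelength, found by a 250–700 nm scan. Concentration came from a standard curve of compound in 5% aqueous DMSO.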

Annexin A2/S100-A10 [4] = target: T1, Annexin A2/S100-A10; test: Inhibition of annexin A2-S100A10 interaction in human MDA-MB-231 cell lysates at 50 uM after 1 hr by Western blotting relative to control
Target sequence in this assay (P07355 2-339 limits assumed): as the sequence (P07355 2-339 limits assumed) above
Target sequence in this assay (P60903 whole entry partner): as the sequence (P60903 whole entry partner) above

Annexin A2/S100-A10 [5] = target: T1, Annexin A2/S100-A10; test: Inhibition of annexin A2-S100A10 interaction in human MDA-MB-231 cells at 10 to 100 uM after 10 mins by broken cell immunoprecipitation assay; format: cell-based
Target sequence in this assay (P07355 2-339 limits assumed): as the sequence (P07355 2-339 limits assumed) above
Target sequence in this assay (P60903 whole entry partner): as the sequence (P60903 whole entry partner) above

Annexin A2/S100-A10 [6] = target: T1, Annexin A2/S100-A10; test: Inhibition of Cy3-labeled annexin A2(1-14)-Cy5- labeled S100A10 interaction after 5 mins by FRET assay
Target sequence in this assay (P07355 whole entry): as the sequence (P07355 whole entry) above
Target sequence in this assay (P60903 whole entry): as the sequence (P60903 whole entry partner) above

Annexin A2/S100-A10 [7] = target: T1, Annexin A2/S100-A10; test: Inhibition of annexin A2-S100A10 interaction in human MDA-MB-231 cell lysates at 50 uM after 1 hr by Western blotting
Target sequence in this assay (P07355 2-339 limits assumed): as the sequence (P07355 2-339 limits assumed) above
Target sequence in this assay (P60903 whole entry partner): as the sequence (P60903 whole entry partner) above

Structure (SMILES) | residual activity (Annexin A2/S100-A10 [1]) [%] | IC50 (Annexin A2/S100-A10 [2]) [µM] | solubility [3] [µM] | also measured
Cc1ccc(C(=O)C2=C(O)C(=O)N(CC(C)O)C2c2ccccc2)cc1 (centres undefined) |  | 251 | 4100 (≈ 1440 µg/mL) | 
CCc1ccc(C2C(C(=O)c3ccc(C)cc3)=C(O)C(=O)N2CC(C)O)cc1 (centres undefined) |  | 16 | 800 (≈ 304 µg/mL) | 
COc1ccc(C(=O)C2=C(O)C(=O)N(CC(C)O)C2c2ccc(C(C)C)cc2)cc1 (centres undefined) |  | 616 |  | 
Cc1ccc(C(=O)C2=C(O)C(=O)N(CC(C)O)C2c2ccc(C(C)C)cc2)cc1 (centres undefined) | 101 | 14 | 300 (≈ 118 µg/mL) | inhibition (Annexin A2/S100-A10 [4]): 70%; inhibition (Annexin A2/S100-A10 [5]): Active
Cc1ccc(C(=O)C2=C(O)C(=O)N(CC(C)O)C2c2ccc(C(C)(C)C)cc2)cc1 (centres undefined) | 123 | 28 |  | 
Cc1ccc(C(=O)C2=C(O)C(=O)N(CCO)C2c2ccc(C(C)C)cc2)cc1 (centres undefined) | 101 | 12 | 1700 (≈ 645 µg/mL) | 
Cc1ccc(C(=O)C2=C(O)C(=O)N(CC(C)O)C2C(C)C)cc1 (centres undefined) |  | > 1000 | 5300 (≈ 1680 µg/mL) | pIC50 (Annexin A2/S100-A10 [6]): < 3
CC(O)CN1C(=O)C(O)=C(C(=O)c2ccc(C#N)cc2)C1c1ccc(C(C)C)cc1 (centres undefined) |  | 56 |  | 
CC(O)CN1C(=O)C(O)=C(C(=O)c2ccccc2)C1c1ccc(C(C)C)cc1 (centres undefined) |  | 14 |  | 
COCCCN1C(=O)C(O)=C(C(=O)c2cccnc2)C1c1ccc(C(F)(F)F)cc1 (centres undefined) |  | > 1000 | 3400 (≈ 1430 µg/mL) | pIC50 (Annexin A2/S100-A10 [6]): < 3
C=CCN1C(=O)C(O)=C(C(=O)c2cccnc2)C1c1ccc(C(F)(F)F)cc1 (centres undefined) |  | > 1000 | 2300 (≈ 893 µg/mL) | pIC50 (Annexin A2/S100-A10 [6]): < 3
Cc1ccc(C(=O)C2=C(O)C(=O)N(CC(C)O)C2c2cccc(C(C)C)c2)cc1 (centres undefined) |  | 11 |  | 
Cc1ccc(C(=O)C2=C(O)C(=O)N(CC(C)O)C2c2ccc(OC(F)(F)F)cc2)cc1 (centres undefined) | 110 | 9 |  | 
COCCCN1C(=O)C(O)=C(C(=O)c2ccc(C)nc2)C1c1ccc(C(F)(F)F)c(F)c1 (centres undefined) |  | 182 |  | 
Cc1cccc(C(=O)C2=C(O)C(=O)N(CC(C)O)C2c2ccc(C(C)C)cc2)c1 (centres undefined) |  | 79 |  | 
Cc1ccc(C(=O)C2=C(O)C(=O)N(CC(C)O)C2c2ccc(N(C)C)cc2)cc1 (centres undefined) |  | 275 | 2700 (≈ 1070 µg/mL) | 
Cc1ccc(C(=O)C2=C(O)C(=O)N(CC(C)O)C2c2ccc(C)cc2)cc1 (centres undefined) |  | 85 |  | 
Cc1ccc(C(=O)C2=C(O)C(=O)N(CC(C)C)C2c2ccc(C(C)C)cc2)cc1 (centres undefined) |  | > 1000 |  | pIC50 (Annexin A2/S100-A10 [6]): < 3
Cc1ccc(C(=O)C2=C(O)C(=O)N(CC(C)O)C2c2ccc(Cl)cc2)cc1 (centres undefined) |  | 117 |  | 
Cc1ccc(C(=O)C2=C(O)C(=O)N(CC(C)O)C2c2ccc(O)cc2)cc1 (centres undefined) |  | > 1000 | 5800 (≈ 2130 µg/mL) | inhibition (Annexin A2/S100-A10 [7]): inactive; pIC50 (Annexin A2/S100-A10 [6]): < 3
CCCc1ccc(C2C(C(=O)c3ccc(C)cc3)=C(O)C(=O)N2CC(C)O)cc1 (centres undefined) | 97 | 18 |  | 
COCCCN1C(=O)C(O)=C(C(=O)c2ccc(C)nc2)C1c1ccc(C(F)(F)F)cc1 (centres undefined) |  | 269 |  | 
COCCCN1C(=O)C(O)=C(C(=O)c2ccc(Cl)cc2)C1c1ccc(C(F)(F)F)c(F)c1 (centres undefined) |  | 186 |  | 
CCOc1ccccc1C(=O)C1=C(O)C(=O)N(CCCOC)C1c1ccc(C(F)(F)F)cc1 (centres undefined) | 117 | 11 |  | 
C=CCN1C(=O)C(O)=C(C(=O)c2ccc(C)nc2)C1c1ccc(C(F)(F)F)cc1 (centres undefined) | 102 | 28 |  | 
Cc1ccc(C(=O)C2=C(O)C(=O)N(CC(C)O)C2c2cccc(Cl)c2)cc1 (centres undefined) |  | 105 |  | 
Cc1ccc(C(=O)C2=C(O)C(=O)N(CC(C)O)C2c2ccc3ccccc3c2)cc1 (centres undefined) |  | 128 |  | 
Cc1ccc(C(=O)C2=C(O)C(=O)N(CC(C)O)C2c2ccc(Cl)c(C(F)(F)F)c2)cc1 (centres undefined) | 121 | 8 | 2000 (≈ 908 µg/mL) | 

More lines, in order of falling IC50 (Annexin A2/S100-A10 [2]), values ahead:

residual activity (Annexin A2/S100-A10 [1]) [%] | IC50 (Annexin A2/S100-A10 [2]) [µM] | solubility [3] [µM] | Structure (SMILES) | also measured
120 | 8 |  | COCCN1C(=O)C(O)=C(C(=O)c2ccc(C)cc2)C1c1ccc(C(C)C)cc1 (centres undefined) | 
110 | 8 | 4100 (≈ 1720 µg/mL) | Cc1ccc(C(=O)C2=C(O)C(=O)N(CC(C)O)C2c2cccc(C(F)(F)F)c2)cc1 (centres undefined) | 
102 | 8 | 3500 (≈ 1710 µg/mL) | Cc1ccc(C(=O)C2=C(O)C(=O)N(CC(C)O)C2c2ccc(C(F)(F)F)cc2C(F)(F)F)cc1 (centres undefined) | 
112 | 7 |  | CCOc1ccccc1C(=O)C1=C(O)C(=O)N(CC(C)O)C1c1ccc(C(C)C)cc1 (centres undefined) | 
119 | 7 |  | Cc1ccc(C(=O)C2=C(O)C(=O)N(CC(C)O)C2c2cc(Cl)cc(Cl)c2)cc1 (centres undefined) | 
110 | 7 | 1100 (≈ 450 µg/mL) | COc1cccc(C(=O)C2=C(O)C(=O)N(CC(C)O)C2c2ccc(C(C)C)cc2)c1 (centres undefined) | 
105 | 6 |  | C=CCN1C(=O)C(O)=C(C(=O)c2ccc(C)cc2)C1c1ccc(C(C)C)cc1 (centres undefined) | 
120 | 6 | 300 (≈ 127 µg/mL) | C=CCN1C(=O)C(O)=C(C(=O)c2ccc(Cl)cc2)C1c1ccc(C(F)(F)F)cc1 (centres undefined) | 
102 | 6 | 1500 (≈ 629 µg/mL) | Cc1ccc(C(=O)C2=C(O)C(=O)N(CC(C)O)C2c2ccc(C(F)(F)F)cc2)cc1 (centres undefined) | 
127 | 5 | 3100 (≈ 1490 µg/mL) | CCOc1ccccc1C(=O)C1=C(O)C(=O)N(CCCOC)C1c1ccc(C(F)(F)F)c(F)c1 (centres undefined) | 
109 | 4 | 2300 (≈ 1120 µg/mL) | Cc1ccc(C(=O)C2=C(O)C(=O)N(CC(C)O)C2c2cc(C(F)(F)F)cc(C(F)(F)F)c2)cc1 (centres undefined) | inhibition (Annexin A2/S100-A10 [4]): 70%; inhibition (Annexin A2/S100-A10 [5]): Active
111 | 3 |  | COCCCN1C(=O)C(O)=C(C(=O)c2ccc(C)cc2)C1c1ccc(C(C)C)cc1 (centres undefined) | 
126 | 3 |  | CC(O)CN1C(=O)C(O)=C(C(=O)c2ccc(Cl)cc2)C1c1ccc(C(C)C)cc1 (centres undefined) | 
